Data: ChEMBL document CHEMBL3045119, “Synthesis and fungicidal activity of novel aminophenazine-1-carboxylate derivatives” (J Agric Food Chem, 2010)
Values after ≈ are worked out from the molar mass of the structure shown.

Key:
Mycosphaerella arachidis [1] = assay: Fungicidal activity against Mycosphaerella arachidis assessed as inhibition of mycelium growth at 50 ug/mL by mycelium growth rate method; type: functional
Method in brief: (§1)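 Mycelium growth rate method: colony diameters measured once mycelia had grown completely, and the relative inhibition rate (%) calculated from the diameters by formula. Phenazine-1-carboxylic acid ran as control. Values are the average of three replicate results.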

Alternaria solani [2] = assay: Fungicidal activity against Alternaria solani assessed as inhibition of mycelium growth at 50 ug/mL by mycelium growth rate method; type: functional; method in brief: as §1
Fusarium graminearum [3] = assay: Fungicidal activity against Fusarium graminearum assessed as inhibition of mycelium growth at 50 ug/mL by mycelium growth rate method; type: functional; method in brief: as §1
[4] = tested on: Botryosphaeria berengeriana; assay: Fungicidal activity against Botryosphaeria berengeriana assessed as inhibition of mycelium growth at 50 ug/mL by mycelium growth rate method; type: functional; method in brief: as §1
Fusarium oxysporum [5] = assay: Fungicidal activity against Fusarium oxysporum assessed as inhibition of mycelium growth at 50 ug/mL by mycelium growth rate method; type: functional; method in brief: as §1
Fusarium oxysporum [6] = assay: Fungicidal activity against Fusarium oxysporum assessed as inhibition of mycelium growth by mycelium growth rate method; type: functional, organism-based; method in brief: as §1
Mycosphaerella arachidis [7] = assay: Fungicidal activity against Mycosphaerella arachidis assessed as inhibition of mycelium growth by mycelium growth rate method; type: functional, organism-based; method in brief: as §1
Fusarium graminearum [8] = assay: Fungicidal activity against Fusarium graminearum assessed as inhibition of mycelium growth by mycelium growth rate method; type: functional, organism-based; method in brief: as §1
Alternaria solani [9] = assay: Fungicidal activity against Alternaria solani assessed as inhibition of mycelium growth by mycelium growth rate method; type: functional, organism-based; method in brief: as §1
[10] = tested on: Botryosphaeria berengeriana; assay: Fungicidal activity against Botryosphaeria berengeriana assessed as inhibition of mycelium growth by mycelium growth rate method; type: functional, organism-based; method in brief: as §1

Structure (SMILES) | inhibition at 50 µg/mL (Mycosphaerella arachidis [1]) | inhibition at 50 µg/mL (Alternaria solani [2]) | inhibition at 50 µg/mL (Fusarium graminearum [3]) | inhibition at 50 µg/mL [4] | inhibition at 50 µg/mL (Fusarium oxysporum [5]) | EC50 (Fusarium oxysporum [6]) | EC50 (Mycosphaerella arachidis [7]) | EC50 (Fusarium graminearum [8]) | EC50 (Alternaria solani [9]) | EC50 [10]
Nc1cccc2nc3c(C(=O)O)cccc3nc12 | 7.7% | 0% | 12.9% | 19.2% | 13.8% | – | – | – | – | –
COC(=O)c1cccc2nc3cc(S(=O)(=O)c4ccc(C)cc4)ccc3nc12 | 22.2% | 33.3% | 17.5% | 8% | 13.5% | – | – | – | – | –
COC(=O)c1cccc2nc3c(C(=O)CCc4ccccc4)cccc3nc12 | 0% | 4.3% | 30.3% | 31.4% | 28% | – | – | – | – | –
CCOC(=O)c1cccc2nc3c(N)cccc3nc12 | 32% | 51% | 41.8% | 100% | 33.3% | > 50 µg/mL | > 50 µg/mL | > 50 µg/mL | 40.1 µg/mL (≈ 150 µM) | 4.44 µg/mL (≈ 16.6 µM)
Nc1ccc2nc3cccc(C(=O)O)c3nc2c1 | 11.5% | 5.9% | 33.9% | 9.6% | 6.9% | – | – | – | – | –
COC(=O)c1cccc2nc3cc(C(=O)CCCCl)ccc3nc12 | 7.7% | 37.7% | 36.8% | 0% | 0% | – | – | – | – | –
COC(=O)c1cccc2nc3c(NC(=O)CCCCl)c([N+](=O)[O-])ccc3nc12 | 35% | 20.5% | 40.4% | 34.4% | 16.3% | – | – | – | – | –
CCOC(=O)c1cccc2nc3cc(N)ccc3nc12 | 7.7% | 29.4% | 11.3% | 44.2% | 31% | – | – | – | – | –
CCOC(=O)c1cccc2nc3cc(N)c(OCC)cc3nc12 | 11.5% | 17.6% | 14.5% | 26.9% | 6.9% | – | – | – | – | –
COC(=O)c1cccc2nc3cc(C(=O)c4ccc(Cl)cc4Cl)ccc3nc12 | 0% | 3% | 0% | 0% | 7.1% | – | – | – | – | –
O=C(O)c1cccc2nc3ccccc3nc12 [PHENAZINE-1-CARBOXYLIC ACID] | 92.3% | 100% | 43.1% | 100% | 65.4% | 14.9 µg/mL (≈ 66.5 µM) | 13.2 µg/mL (≈ 58.9 µM) | > 50 µg/mL | 18.5 µg/mL (≈ 82.5 µM) | 3.58 µg/mL (≈ 16 µM)
COC(=O)c1cccc2nc3cc(N)ccc3nc12 | 0% | 33.3% | 15.1% | 25% | 10.8% | – | – | – | – | –
CCCOC(=O)c1cccc2nc3cc(N)c(OCCC)cc3nc12 | 21.7% | 20% | 20% | 26.5% | 0% | – | – | – | – | –
COC(=O)c1cccc2nc3ccc(N)cc3nc12 | 4% | 10% | 18.2% | 37.1% | 23.3% | – | – | – | – | –
COC(=O)c1cccc2nc3c(C(=O)c4ccc(Cl)cc4Cl)cccc3nc12 | 0% | 3.4% | 27.3% | 10.7% | 7.1% | – | – | – | – | –
CCCCOC(=O)c1cccc2nc3c(C(=O)CCCCl)cccc3nc12 | 8.3% | 6.1% | 0% | 0% | 10.7% | – | – | – | – | –
CCCCOC(=O)c1cccc2nc3cc(N)ccc3nc12 | 17.4% | 43.3% | 7.3% | 29.6% | 13.3% | – | – | – | – | –
CCCOC(=O)c1cccc2nc3cc(N)ccc3nc12 | 26.1% | 16.7% | 25.5% | 19.6% | 10% | – | – | – | – | –
COC(=O)c1cccc2nc3cc(C(=O)C(Cl)(Cl)Cl)ccc3nc12 | 12% | 0% | 4.8% | 21.8% | 5.3% | – | – | – | – | –
COC(=O)c1cccc2nc3c(C(=O)CCCCl)cccc3nc12 | 0% | 13.8% | 25% | 41.1% | 0% | – | – | – | – | –

Structure (SMILES) | inhibition at 50 µg/mL (Mycosphaerella arachidis [1]) | inhibition at 50 µg/mL (Alternaria solani [2]) | inhibition at 50 µg/mL (Fusarium graminearum [3]) | inhibition at 50 µg/mL [4] | inhibition at 50 µg/mL (Fusarium oxysporum [5]) | EC50 (Fusarium oxysporum [6]) | EC50 (Mycosphaerella arachidis [7]) | EC50 (Fusarium graminearum [8]) | EC50 (Alternaria solani [9]) | EC50 [10]
CCCCOC(=O)c1cccc2nc3cc(N)c(OCCCC)cc3nc12 | 13% | 13.3% | 23.6% | 25.5% | 0% | – | – | – | – | –
CCOC(=O)c1cccc2nc3ccc(N)cc3nc12 | 12% | 20% | 20% | 51.4% | 16.7% | – | – | – | – | –
CCCCOC(=O)c1cccc2nc3ccc(N)cc3nc12 | 24% | 23.3% | 23.6% | 34.3% | 26.7% | – | – | – | – | –
CCCCOC(=O)c1cccc2nc3c(N)cccc3nc12 | 8.3% | 24.2% | 2.7% | 15.6% | 21.4% | – | – | – | – | –
COC(=O)c1cccc2nc3c(N)cccc3nc12 | 26.9% | 100% | 36.3% | 100% | 40% | > 50 µg/mL | > 50 µg/mL | > 50 µg/mL | 20.5 µg/mL (≈ 81.1 µM) | 3 µg/mL (≈ 11.8 µM)
CCCOC(=O)c1cccc2nc3c(N)cccc3nc12 | 30% | 46.7% | 43.6% | 57.1% | 36.7% | – | – | – | – | –
CCCCOC(=O)c1cccc2nc3c(NC(=O)CCCCl)c([N+](=O)[O-])ccc3nc12 | 11.1% | 17.4% | 51.5% | 37.1% | 16% | – | – | – | – | –
COC(=O)c1cccc2nc3c(S(=O)(=O)c4ccc([N+](=O)[O-])cc4)cccc3nc12 | 25% | 13.8% | 31.8% | 17.9% | 17.9% | – | – | – | – | –
COC(=O)c1cccc2nc3cc(C(C)=O)ccc3nc12 | 0% | 3.3% | 12.7% | 3.9% | 0% | – | – | – | – | –
COC(=O)c1cccc2nc3cc(C(=O)CCc4ccccc4)ccc3nc12 | 2.6% | 19.1% | 2.4% | 0% | 11.1% | – | – | – | – | –
COC(=O)c1cccc2nc3c(S(=O)(=O)c4ccccc4[N+](=O)[O-])cccc3nc12 | 0% | 3.4% | 43.2% | 28.6% | 0% | – | – | – | – | –
CCCCOC(=O)c1cccc2nc3cc(OCCCC)c(N)cc3nc12 | 16.7% | 17.4% | 42.4% | 34.3% | 20% | – | – | – | – | –
CCCCOC(=O)c1cccc2nc3c([N+](=O)[O-])c(N)ccc3nc12 | 12.5% | 17.2% | 25% | 16.1% | 17.9% | – | – | – | – | –
COC(=O)c1cccc2nc3cc(S(=O)(=O)c4ccc([N+](=O)[O-])cc4)ccc3nc12 | 8% | 6.5% | 0% | 18.2% | 15.8% | – | – | – | – | –
CCCOC(=O)c1cccc2nc3ccc(N)cc3nc12 | 20% | 20.2% | 27.3% | 48.6% | 33.3% | – | – | – | – | –
COC(=O)c1cccc2nc3c(N)c([N+](=O)[O-])cc([N+](=O)[O-])c3nc12 | 22.2% | 21.7% | 57.6% | 50% | 32% | – | – | – | – | –
CCCCOC(=O)c1cccc2nc3c(N)c([N+](=O)[O-])cc([N+](=O)[O-])c3nc12 | 5.6% | 17.4% | 53% | 42.9% | 24% | – | – | – | – | –
COC(=O)c1cccc2nc3cc(C(=O)COC(C)=O)ccc3nc12 | 4% | 6.5% | 4.8% | 1.8% | 5.3% | – | – | – | – | –
Nc1ccc2nc3c(C(=O)O)cccc3nc2c1 | 11.1% | 5.1% | 1.6% | 4.9% | 2.7% | – | – | – | – | –
